ChEMBL document CHEMBL3600357 (J Med Chem, 2015)

What was measured:
SJSA-1 = assay: Inhibition of cell proliferation of human SJSA1 cells
Rattus norvegicus [1] = assay: AUC in Sprague-Dawley rat at 1 mg/kg, iv; assay type: ADME, organism-based; conditions: in vivo
Summary of the method: (§1)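 Sprague-Dawley rats. IV dose given as a solution in NMP:PEG200 (10:90); 3 mg/kg PO given as a suspension in CMC:water:Tween (0.5:99:0.5). AUC and Cmax dose-normalized to 1 mg/kg. Mean ± SD from four rats.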

[2] = Tmax in Sprague-Dawley rat at 3 mg/kg, po; assay type: ADME, organism-based; conditions: in vivo
[3] = Terminal half life in Sprague-Dawley rat at 1 mg/kg, iv; assay type: ADME, organism-based; conditions: Sprague-Dawley, in vivo, read-out: beta t1/2 (converted); summary of the method: as §1
[4] = Half life in rat liver microsomes; assay type: ADME
[5] = Volume of distribution at steady state in Sprague-Dawley rat at 1 mg/kg, iv; assay type: ADME, organism-based; conditions: Sprague-Dawley, in vivo, read-out: Vdss
[6] = target: Voltage-gated inwardly rectifying potassium channel KCNH2 (Homo sapiens, UniProt Q12809); assay: Inhibition of human ERG by radioligand binding assay
[7] = Permeability in human Caco2 cells assessed as drug recovery during apical to basolateral transport; assay type: ADME, cell-based; conditions: Caco-2, read-out: Drug recovery
Rattus norvegicus [8] = assay: Oral bioavailability in Sprague-Dawley rat at 3 mg/kg; assay type: ADME, organism-based; conditions: in vivo; summary of the method: as §1
Cytochrome P450 3A4 [9] = target: T1, Cytochrome P450 3A4 (Homo sapiens, UniProt P08684); assay: Time dependent inhibition of CYP3A4 (unknown origin); assay type: ADME
[10] = Clearance in Sprague-Dawley rat at 1 mg/kg, iv; assay type: ADME, organism-based; conditions: in vivo; summary of the method: as §1
Rattus norvegicus [11] = assay: AUC in Sprague-Dawley rat at 3 mg/kg, po; assay type: ADME, organism-based; conditions: in vivo; summary of the method: as §1
[12] = Permeability from basolateral to apical side in human Caco2 cells; assay type: ADME, cell-based; conditions: Caco-2
[13] = Protein binding in Sprague-Dawley rat plasma by equilibrium dialysis method; assay type: ADME, cell-free; conditions: read-out: PPB
Summary of the method: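 Rat plasma protein binding by rapid equilibrium dialysis (RED) in 100% plasma.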

[14] = Intrinsic clearance in rat liver microsomes; assay type: ADME; conditions: read-out: CLH
[15] = Cmax in Sprague-Dawley rat at 3 mg/kg, po; assay type: ADME, organism-based; design: dose 3 mg/kg, route oral; conditions: in vivo; summary of the method: as §1
[16] = Equilibrium solubility in pH 6.8 buffer solution; assay type: physicochemical
Summary of the method: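 High-throughput equilibrium solubility assay at pH 6.8.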

[17] = Permeability from apical to basolateral side in human Caco2 cells; assay type: ADME, cell-based; conditions: Caco-2
[18] = Intrinsic clearance in human liver microsomes; assay type: ADME; conditions: read-out: CLH
Cytochrome P450 3A4 [19] = target: T1, Cytochrome P450 3A4; assay: Time dependent inhibition of CYP3A4 in human liver microsomes; assay type: ADME
[20] = Octanol water partition coefficient, logP of the compound; assay type: physicochemical
[21] = target: Tumour suppressor p53/oncoprotein Mdm2 (Homo sapiens, UniProt Q00987); assay: Inhibition of MDM2/p53 interaction (unknown origin) using biotinylated MDM2 and Cy5-p53 (18 to 26 amino acids) by TR-FRET assay; assay type: protein assay
[22] = Intrinsic clearance in monkey liver microsomes; assay type: ADME, Macaca mulatta; conditions: rhesus monkey, read-out: CLH
[23] = Inhibition of rat MDM2 by TR-FRET assay
[24] = target: E3 ubiquitin-protein ligase Mdm2 (Mus musculus, UniProt P23804); assay: Inhibition of mouse MDM2 by TR-FRET assay
[25] = target: E3 ubiquitin-protein ligase Mdm2 (Canis lupus familiaris, UniProt P56950); assay: Inhibition of dog MDM2 by TR-FRET assay
Sequence of E3 ubiquitin-protein ligase Mdm2 (Canis lupus familiaris, UniProt P56950) (P56950 whole entry): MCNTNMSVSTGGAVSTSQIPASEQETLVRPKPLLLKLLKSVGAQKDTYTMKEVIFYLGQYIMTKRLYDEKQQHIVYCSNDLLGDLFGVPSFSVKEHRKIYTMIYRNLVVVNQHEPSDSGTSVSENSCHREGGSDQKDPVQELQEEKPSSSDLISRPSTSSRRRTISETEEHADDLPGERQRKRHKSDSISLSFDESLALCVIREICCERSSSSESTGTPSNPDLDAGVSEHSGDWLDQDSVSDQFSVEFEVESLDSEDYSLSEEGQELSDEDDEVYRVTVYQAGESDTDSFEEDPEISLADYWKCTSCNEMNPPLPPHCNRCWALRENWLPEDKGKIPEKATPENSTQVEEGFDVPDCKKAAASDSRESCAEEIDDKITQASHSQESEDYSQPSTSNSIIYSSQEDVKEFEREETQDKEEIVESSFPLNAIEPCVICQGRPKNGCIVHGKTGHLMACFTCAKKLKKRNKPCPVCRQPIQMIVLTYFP

Sequence of Tumour suppressor p53/oncoprotein Mdm2 (P04637 whole entry, the tested form may be a part): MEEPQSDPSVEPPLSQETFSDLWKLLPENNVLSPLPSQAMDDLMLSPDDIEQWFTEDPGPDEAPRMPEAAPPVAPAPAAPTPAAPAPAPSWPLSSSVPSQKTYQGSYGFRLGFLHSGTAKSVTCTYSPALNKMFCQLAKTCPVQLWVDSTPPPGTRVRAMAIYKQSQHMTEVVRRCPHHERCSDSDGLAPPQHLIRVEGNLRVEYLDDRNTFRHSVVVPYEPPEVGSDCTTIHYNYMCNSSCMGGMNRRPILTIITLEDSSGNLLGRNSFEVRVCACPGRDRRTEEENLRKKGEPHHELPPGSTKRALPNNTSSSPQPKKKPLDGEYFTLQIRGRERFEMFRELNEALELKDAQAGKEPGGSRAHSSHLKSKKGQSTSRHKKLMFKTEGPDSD
Sequence of Tumour suppressor p53/oncoprotein Mdm2 (Q00987 whole entry, the tested form may be a part): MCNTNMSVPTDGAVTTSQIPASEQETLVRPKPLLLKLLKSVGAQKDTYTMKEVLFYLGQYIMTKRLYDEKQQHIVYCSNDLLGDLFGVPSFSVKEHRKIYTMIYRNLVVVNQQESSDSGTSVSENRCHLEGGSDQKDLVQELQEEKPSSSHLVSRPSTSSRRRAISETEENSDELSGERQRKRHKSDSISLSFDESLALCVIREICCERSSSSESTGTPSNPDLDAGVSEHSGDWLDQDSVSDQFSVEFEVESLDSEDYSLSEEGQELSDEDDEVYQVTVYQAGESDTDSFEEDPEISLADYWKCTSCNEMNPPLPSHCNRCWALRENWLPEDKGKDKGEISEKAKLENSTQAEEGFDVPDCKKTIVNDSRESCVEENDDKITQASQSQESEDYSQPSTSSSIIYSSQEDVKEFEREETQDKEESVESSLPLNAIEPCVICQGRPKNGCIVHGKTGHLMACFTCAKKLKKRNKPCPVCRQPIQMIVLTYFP
Sequence of Voltage-gated inwardly rectifying potassium channel KCNH2 (Q12809 whole entry): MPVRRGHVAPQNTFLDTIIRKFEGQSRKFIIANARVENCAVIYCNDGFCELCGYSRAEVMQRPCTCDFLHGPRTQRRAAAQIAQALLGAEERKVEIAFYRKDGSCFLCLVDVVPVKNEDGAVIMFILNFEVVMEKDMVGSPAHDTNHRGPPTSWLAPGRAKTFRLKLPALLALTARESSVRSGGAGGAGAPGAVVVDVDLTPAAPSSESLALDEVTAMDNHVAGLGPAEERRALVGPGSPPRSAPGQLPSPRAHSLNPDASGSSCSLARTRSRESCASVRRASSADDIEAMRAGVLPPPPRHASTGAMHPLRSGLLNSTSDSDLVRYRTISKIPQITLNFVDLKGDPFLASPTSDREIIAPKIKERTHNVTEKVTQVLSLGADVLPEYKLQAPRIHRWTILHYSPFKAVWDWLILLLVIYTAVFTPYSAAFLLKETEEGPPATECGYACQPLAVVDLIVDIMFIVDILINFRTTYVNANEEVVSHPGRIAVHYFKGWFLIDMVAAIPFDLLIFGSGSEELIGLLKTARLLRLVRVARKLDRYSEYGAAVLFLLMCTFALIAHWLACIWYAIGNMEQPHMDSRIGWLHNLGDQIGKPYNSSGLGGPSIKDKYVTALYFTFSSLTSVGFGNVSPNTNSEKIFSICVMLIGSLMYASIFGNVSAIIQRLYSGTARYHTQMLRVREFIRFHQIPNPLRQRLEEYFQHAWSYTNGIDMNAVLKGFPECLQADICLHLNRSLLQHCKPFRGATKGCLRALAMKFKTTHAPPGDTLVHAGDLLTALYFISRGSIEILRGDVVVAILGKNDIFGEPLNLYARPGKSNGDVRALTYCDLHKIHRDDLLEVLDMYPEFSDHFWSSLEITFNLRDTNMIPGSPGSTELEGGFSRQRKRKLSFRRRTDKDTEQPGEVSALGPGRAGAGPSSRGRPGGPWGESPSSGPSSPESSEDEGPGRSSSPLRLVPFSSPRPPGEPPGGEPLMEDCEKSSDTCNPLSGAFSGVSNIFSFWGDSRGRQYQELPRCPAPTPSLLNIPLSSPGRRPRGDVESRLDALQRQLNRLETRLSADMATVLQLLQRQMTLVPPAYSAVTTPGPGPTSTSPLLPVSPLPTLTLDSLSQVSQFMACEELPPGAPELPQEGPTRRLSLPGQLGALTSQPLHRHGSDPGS
T1 sequence (P08684 whole entry): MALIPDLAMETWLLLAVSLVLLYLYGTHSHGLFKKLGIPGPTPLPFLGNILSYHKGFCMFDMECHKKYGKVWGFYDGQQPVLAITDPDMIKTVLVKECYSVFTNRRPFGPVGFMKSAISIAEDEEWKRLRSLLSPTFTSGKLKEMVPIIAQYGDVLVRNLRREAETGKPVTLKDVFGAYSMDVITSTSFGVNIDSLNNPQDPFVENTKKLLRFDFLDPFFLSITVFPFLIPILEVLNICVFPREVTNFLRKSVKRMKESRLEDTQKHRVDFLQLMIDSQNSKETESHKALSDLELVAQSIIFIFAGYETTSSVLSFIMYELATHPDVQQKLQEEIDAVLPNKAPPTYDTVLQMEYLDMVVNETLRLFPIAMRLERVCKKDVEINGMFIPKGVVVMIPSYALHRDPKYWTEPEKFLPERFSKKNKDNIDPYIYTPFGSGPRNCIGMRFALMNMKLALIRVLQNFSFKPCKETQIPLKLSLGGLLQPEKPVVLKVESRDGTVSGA
Sequence of E3 ubiquitin-protein ligase Mdm2 (Mus musculus, UniProt P23804) (P23804 whole entry): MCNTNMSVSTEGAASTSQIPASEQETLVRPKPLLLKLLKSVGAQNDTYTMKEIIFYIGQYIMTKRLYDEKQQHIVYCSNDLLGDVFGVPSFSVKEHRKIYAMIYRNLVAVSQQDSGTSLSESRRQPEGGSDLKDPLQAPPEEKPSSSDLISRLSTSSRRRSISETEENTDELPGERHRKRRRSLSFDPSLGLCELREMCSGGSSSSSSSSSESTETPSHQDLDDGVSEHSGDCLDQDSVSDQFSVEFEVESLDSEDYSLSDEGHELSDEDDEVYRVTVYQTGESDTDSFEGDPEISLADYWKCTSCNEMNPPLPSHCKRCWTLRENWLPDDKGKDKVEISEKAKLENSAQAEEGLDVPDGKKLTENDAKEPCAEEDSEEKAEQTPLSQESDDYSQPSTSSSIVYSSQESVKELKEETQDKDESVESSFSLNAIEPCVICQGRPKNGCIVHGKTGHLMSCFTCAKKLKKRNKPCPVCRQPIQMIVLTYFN

`CC[C@@H](C)Oc1cc2c(cc1OC)CC(=O)N(c1ccc(N(C)Cc3ccncc3)cc1)C2c1ccc(Cl)cc1` (stereo not given in full) gave a GI50 (SJSA-1) of 3860 nM.
Work on `CC[C@@H](C)Oc1cc2c(cc1OC)CC(=O)N(c1ccc(N(C)Cc3ccncc3)cc1)[C@H]2c1ccc(Cl)cc1` yielded a GI50 (SJSA-1) of 1210 nM.
In the case of `CC[C@@H](C)Oc1cc2c(cc1OC)CC(=O)N(c1ccc(N(C)Cc3ccncc3)cc1)[C@@H]2c1ccc(Cl)cc1`, the GI50 (SJSA-1) is reported as 29600 nM.
For `CC[C@@H](C)Oc1cc2c(cc1OC)CC(=O)N(c1ccc(N(C)CC3CCNCC3)cc1)C2c1ccc(Cl)cc1` (stereo not given in full), the GI50 (SJSA-1) was 1090 nM.
Molecule `CC[C@@H](C)Oc1cc2c(cc1OC)CC(=O)N(c1ccc(N(C)C[C@H]3CC[C@H](N)CC3)cc1)C2c1ccc(Cl)cc1` (stereo not given in full) has a GI50 (SJSA-1) of 2850 nM.
Work on `CC[C@@H](C)Oc1cc2c(cc1OC)CC(=O)N(c1ccc(N(C)C[C@H]3CC[C@H](N(C)C)CC3)cc1)C2c1ccc(Cl)cc1` (stereo not given in full) yielded a GI50 (SJSA-1) of 1130 nM.
For `CC[C@@H](C)Oc1cc2c(cc1OC)CC(=O)N(c1ccc(N(C)C[C@H]3CC[C@H](N(C)C)CC3)cc1)[C@H]2c1ccc(Cl)cc1`, the AUC (Rattus norvegicus [1]) was 1574 nmol·h/L, the Tmax [2] was 7 h and the GI50 (SJSA-1) was 940 nM. The half-life [3] was 1150 min, the half-life [4] was 246 min and the Vd [5] was 23.9 L/kg. It also gave an IC50 [6] of 1.3 µM, a recovery [7] of under 30% and an F (Rattus norvegicus [8]) of 18%. The K (Cytochrome P450 3A4 [9]) was 0.042 min⁻¹, the clearance [10] was 15 mL/min/kg and the AUC (Rattus norvegicus [11]) was 297 nmol·h/L. For the same molecule, the Papp B→A [12] was 0.12 ×10⁻⁶ cm/s, the fraction unbound [13] was under 0.01 and the microsomal CLint [14] was 5.6 µL/min/mg. For the same molecule, the Cmax [15] was 17.6 nM, the solubility thermodynamic [16] was over 1000 µM and the Papp A→B [17] was 0.08 ×10⁻⁶ cm/s.
`COc1cc2c(cc1OC(C)C)[C@H](c1ccc(Cl)cc1)N(c1ccc(N(C)C[C@H]3CC[C@H](N(C)C)CC3)cc1)C(=O)C2` gave a GI50 (SJSA-1) of 710 nM, a microsomal CLint [18] of 4.6 µL/min/mg and an IC50 (Cytochrome P450 3A4 [19]) of 9.4 µM. For the same molecule, the logP [20] was over 4.2.
Molecule `CCC(=O)N[C@H]1CC[C@H](CN(C)c2ccc(N3C(=O)Cc4cc(OC)c(O[C@H](C)CC)cc4[C@@H]3c3ccc(Cl)cc3)cc2)CC1` has a GI50 (SJSA-1) of 4960 nM, an IC50 [6] of over 30 µM and an IC50 [21] of 20 nM.
`COc1cc2c(cc1OC(C)C)[C@H](c1ccc(Cl)cc1)N(c1ccc(N(C)C[C@H]3CC[C@H](N4CNC(=O)C4)CC3)cc1)C(=O)C2` gave a GI50 (SJSA-1) of 600 nM and an IC50 [21] of 1.7 nM.
Work on `COc1cc2c(cc1OC(C)C)[C@H](c1ccc(Cl)cc1)N(c1ccc(N(C)C[C@H]3CC[C@H](N4CCNC(=O)C4)CC3)cc1)C(=O)C2` yielded an AUC (Rattus norvegicus [1]) of 2154 nmol·h/L, a GI50 (SJSA-1) of 350 nM and a half-life [3] of 558 min. For the same molecule, the microsomal CLint [18] was 3.4 µL/min/mg, the Vd [5] was 8 L/kg and the IC50 [6] was 16 µM. The F (Rattus norvegicus [8]) was 49%, the AUC (Rattus norvegicus [11]) was 1018 nmol·h/L and the fraction unbound [13] was under 0.01. The IC50 (Cytochrome P450 3A4 [19]) was 11.3 µM, the Cmax [15] was 74.6 nM and the microsomal CLint [22] was 79.7 µL/min/mg. For the same molecule, the logP [20] was 5.3.
`COc1cc2c(cc1OC(C)C)[C@H](c1ccc(Cl)cc1)N(c1ccc(N(C)C[C@H]3CC[C@H](N(C)C)CC3)nc1)C(=O)C2` gave a microsomal CLint [18] of 78.3 µL/min/mg, an IC50 (Cytochrome P450 3A4 [19]) of 5 µM and a logP [20] of over 6.3. For the same molecule, the IC50 [21] was 1.6 nM.
`COc1cc2c(cc1OC(C)C)[C@H](c1ccc(Cl)cc1)N(c1ccc(N(C)C[C@H]3CC[C@H](N4CC(=O)N(C)C4)CC3)nc1)C(=O)C2` gave a microsomal CLint [18] of 157 µL/min/mg, an IC50 (Cytochrome P450 3A4 [19]) of 13.2 µM and a microsomal CLint [22] of 224 µL/min/mg. The logP [20] was 4.4 and the IC50 [21] was 11.4 nM.
For `COc1cc2c(cc1OC(C)C)[C@H](c1ccc(Cl)cc1)N(c1ccc(N(C)C[C@H]3CC[C@H](N4CCN(C)C(=O)C4)CC3)nc1)C(=O)C2`, the microsomal CLint [18] was 151 µL/min/mg, the IC50 (Cytochrome P450 3A4 [19]) was over 20 µM and the microsomal CLint [22] was 279 µL/min/mg. The logP [20] was 4.8.
`COc1cc2c(cc1OC(C)C)[C@H](c1ccc(Cl)cc1)N(c1ccc(N(C)C[C@H]3CC[C@H](N4CCN(C)C(=O)C4)CC3)cn1)C(=O)C2` showed a microsomal CLint [18] of 156 µL/min/mg, an IC50 (Cytochrome P450 3A4 [19]) of over 20 µM and a microsomal CLint [22] of 355 µL/min/mg. For the same molecule, the logP [20] was 4.6.
For `COc1cc2c(cc1OC(C)C)[C@H](c1ccc(Cl)cc1)N(c1cnc(N(C)C[C@H]3CC[C@H](N4CCN(C)C(=O)C4)CC3)cn1)C(=O)C2`, the microsomal CLint [18] was 220 µL/min/mg, the IC50 (Cytochrome P450 3A4 [19]) was over 20 µM and the microsomal CLint [22] was 420 µL/min/mg. The logP [20] was 4.6.
`COc1ccc(C2=N[C@@H](c3ccc(Cl)cc3)[C@@H](c3ccc(Cl)cc3)N2C(=O)N2CCNC(=O)C2)c(OC(C)C)c1` [NUTLIN-3] showed a Ki [23] of 12.6 nM, a Ki [24] of 19.9 nM and a Ki [25] of 10.5 nM.
